What was measured:
[1] = Biodistribution in intestinal content of C57BL/6 mouse bearing mouse B16-F0 cells at 0.74 to 0.92 MBq, iv after 1 hr; type: ADME, organism-based; conditions: in vivo
Method in brief: (§1)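 Male C57BL6 mice with s.c. left-flank B16-F0 melanoma (5 × 10⁵ cells in PBS). Two mice per time point frozen in liquid nitrogen after CO₂ sacrifice. Eight 40 µm whole-body cryosections per mouse read by multiwire proportional counter. cpm/mm² converted to kBq/g and expressed as %ID/g.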

[2] = Ratio of drug level in tumor to lung of C57BL/6 mouse bearing mouse B16-F0 cells at 0.74 to 0.92 MBq, iv after 3 hrs; type: ADME, organism-based; conditions: in vivo
Method in brief: (§2)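 Tumour and organ radioactive concentrations came from whole-body cryosection counting (40 µm slices, eight per mouse, two mice per time) after tail-vein injection of the [¹²⁵I]-labelled compound (0.1 µmol) into male C57BL6 mice bearing s.c. B16-F0 melanoma. Each value is the ratio of the tumour concentration to the organ concentration.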

Muscle tissue = experiment: Biodistribution in muscle of C57BL/6 mouse bearing mouse B16-F0 cells at 0.74 to 0.92 MBq, iv after 1 hr; type: ADME, organism-based; conditions: in vivo; method in brief: as §1
[3] = Ratio of drug level in tumor to liver of C57BL/6 mouse bearing mouse B16-F0 cells at 0.74 to 0.92 MBq, iv after 1 hr; type: ADME, organism-based; conditions: in vivo; method in brief: as §2
[4] = Biodistribution in uvea of C57BL/6 mouse bearing mouse B16-F0 cells at 0.74 to 0.92 MBq, iv after 72 hrs; type: ADME, organism-based, Uveal tract; conditions: in vivo
Method in brief: (§3)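 [¹²⁵I]-labelled compound given iv by tail vein (0.1 µmol per mouse) to male C57BL6 mice bearing s.c. B16-F0 flank tumours (5 × 10⁵ cells in PBS). Two mice per time point were killed by CO₂, frozen in liquid nitrogen and cut into 40 µm cryosections, eight slices per mouse. Slice radioactivity was read on a multiwire proportional counter, converted to kBq/g and reported as %ID/g.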

[5] = Biodistribution in uvea of C57BL/6 mouse bearing mouse B16-F0 cells at 0.74 to 0.92 MBq, iv after 3 hrs; type: ADME, organism-based, Uveal tract; conditions: in vivo; method in brief: as §3
[6] = Biodistribution in gall bladder of C57BL/6 mouse bearing mouse B16-F0 cells at 0.74 to 0.92 MBq, iv after 3 hrs; type: ADME, organism-based; conditions: in vivo; method in brief: as §1
Pancreas = experiment: Biodistribution in pancreas of C57BL/6 mouse bearing mouse B16-F0 cells at 0.74 to 0.92 MBq, iv after 1 hr; type: ADME, organism-based; conditions: in vivo; method in brief: as §1
Liver [7] = experiment: Biodistribution in liver of C57BL/6 mouse bearing mouse B16-F0 cells at 0.74 to 0.92 MBq, iv after 3 hrs; type: ADME, organism-based; conditions: in vivo; method in brief: as §1
Thyroid gland [8] = experiment: Biodistribution in thyroid of C57BL/6 mouse bearing mouse B16-F0 cells at 0.74 to 0.92 MBq, iv after 72 hrs; type: ADME, organism-based; conditions: in vivo; method in brief: as §3
[9] = Biodistribution in tumor of C57BL/6 mouse bearing mouse B16-F0 cells at 0.74 to 0.92 MBq, iv after 3 hrs; type: ADME, organism-based, Neoplasm; conditions: in vivo; method in brief: as §3
Kidney [10] = experiment: Biodistribution in kidney of C57BL/6 mouse bearing mouse B16-F0 cells at 0.74 to 0.92 MBq, iv after 3 hrs; type: ADME, organism-based; conditions: in vivo; method in brief: as §1
Kidney [11] = experiment: Biodistribution in kidney of C57BL/6 mouse bearing mouse B16-F0 cells at 0.74 to 0.92 MBq, iv after 1 hr; type: ADME, organism-based; conditions: in vivo; method in brief: as §1
Spleen [12] = experiment: Biodistribution in spleen of C57BL/6 mouse bearing mouse B16-F0 cells at 0.74 to 0.92 MBq, iv after 1 hr; type: ADME, organism-based; conditions: in vivo; method in brief: as §3
Thyroid gland [13] = experiment: Biodistribution in thyroid of C57BL/6 mouse bearing mouse B16-F0 cells at 0.74 to 0.92 MBq, iv after 24 hrs; type: ADME, organism-based; conditions: in vivo; method in brief: as §3
[14] = Ratio of drug level in tumor to liver of C57BL/6 mouse bearing mouse B16-F0 cells at 0.74 to 0.92 MBq, iv after 3 hrs; type: ADME, organism-based; conditions: in vivo; method in brief: as §2
Blood [15] = experiment: Biodistribution in blood of C57BL/6 mouse bearing mouse B16-F0 cells at 0.74 to 0.92 MBq, iv after 3 hrs; type: ADME, organism-based; conditions: in vivo; method in brief: as §1
Thyroid gland [16] = experiment: Biodistribution in thyroid of C57BL/6 mouse bearing mouse B16-F0 cells at 0.74 to 0.92 MBq, iv after 6 hrs; type: ADME, organism-based; conditions: in vivo; method in brief: as §3
[17] = Biodistribution in uvea of C57BL/6 mouse bearing mouse B16-F0 cells at 0.74 to 0.92 MBq, iv after 6 hrs; type: ADME, organism-based, Uveal tract; conditions: in vivo; method in brief: as §3
[18] = Biodistribution in tumor of C57BL/6 mouse bearing mouse B16-F0 cells at 0.74 to 0.92 MBq, iv after 72 hrs; type: ADME, organism-based, Neoplasm; conditions: in vivo; method in brief: as §3
[19] = Biodistribution in Stomach content of C57BL/6 mouse bearing mouse B16-F0 cells at 0.74 to 0.92 MBq, iv after 1 hr; type: ADME, organism-based; conditions: in vivo; method in brief: as §1
[20] = Biodistribution in intestinal content of C57BL/6 mouse bearing mouse B16-F0 cells at 0.74 to 0.92 MBq, iv after 24 hrs; type: ADME, organism-based; conditions: in vivo; method in brief: as §1
[21] = Biodistribution in intestinal content of C57BL/6 mouse bearing mouse B16-F0 cells at 0.74 to 0.92 MBq, iv after 6 hrs; type: ADME, organism-based; conditions: in vivo; method in brief: as §1
[22] = Ratio of drug level in tumor to lung of C57BL/6 mouse bearing mouse B16-F0 cells at 0.74 to 0.92 MBq, iv after 1 hr; type: ADME, organism-based; conditions: in vivo; method in brief: as §2
[23] = Partition coefficient, log P in phosphate buffer solution at pH 7.4; type: physicochemical
Method in brief: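 Shake-flask partition: 50 µM [¹²⁵I]-labelled compound in phosphate buffer pH 7.4 was mixed with 2 mL n-octanol. Each phase was γ-counted, P was taken as the octanol/buffer activity ratio, and log P was reported.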

Liver [24] = experiment: Biodistribution in liver of C57BL/6 mouse bearing mouse B16-F0 cells at 0.74 to 0.92 MBq, iv after 6 hrs; type: ADME, organism-based; conditions: in vivo; method in brief: as §1
[25] = Ratio of drug level in tumor to liver of C57BL/6 mouse bearing mouse B16-F0 cells at 0.74 to 0.92 MBq, iv after 6 hrs; type: ADME, organism-based; conditions: in vivo; method in brief: as §2
[26] = Drug excretion in mouse B16-F0 cells bearing C57BL/6 mouse urine at 0.74 to 0.92 MBq, iv after 72 hrs; type: ADME, organism-based; conditions: in vivo
Method in brief: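 Urine was collected from two B16-F0 tumour-bearing C57BL6 mice for up to 72 h after iv tail-vein injection of the [¹²⁵I]-labelled compound (0.1 µmol). Samples were counted to give cumulative urinary excretion as %ID.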

[27] = Biodistribution in Stomach content of C57BL/6 mouse bearing mouse B16-F0 cells at 0.74 to 0.92 MBq, iv after 6 hrs; type: ADME, organism-based; conditions: in vivo; method in brief: as §1
Lung [28] = experiment: Biodistribution in lung of C57BL/6 mouse bearing mouse B16-F0 cells at 0.74 to 0.92 MBq, iv after 1 hr; type: ADME, organism-based; conditions: in vivo; method in brief: as §1
[29] = Biodistribution in intestinal content of C57BL/6 mouse bearing mouse B16-F0 cells at 0.74 to 0.92 MBq, iv after 3 hrs; type: ADME, organism-based; conditions: in vivo; method in brief: as §1
Spleen [30] = experiment: Biodistribution in spleen of C57BL/6 mouse bearing mouse B16-F0 cells at 0.74 to 0.92 MBq, iv after 6 hrs; type: ADME, organism-based; conditions: in vivo; method in brief: as §3
[31] = Biodistribution in uvea of C57BL/6 mouse bearing mouse B16-F0 cells at 0.74 to 0.92 MBq, iv after 1 hr; type: ADME, organism-based, Uveal tract; conditions: in vivo; method in brief: as §3
[32] = Biodistribution in Stomach content of C57BL/6 mouse bearing mouse B16-F0 cells at 0.74 to 0.92 MBq, iv after 24 hrs; type: ADME, organism-based; conditions: in vivo; method in brief: as §1
Liver [33] = experiment: Biodistribution in liver of C57BL/6 mouse bearing mouse B16-F0 cells at 0.74 to 0.92 MBq, iv after 1 hr; type: ADME, organism-based; conditions: in vivo; method in brief: as §1
[34] = Biodistribution in Stomach content of C57BL/6 mouse bearing mouse B16-F0 cells at 0.74 to 0.92 MBq, iv after 3 hrs; type: ADME, organism-based; conditions: in vivo; method in brief: as §1
[35] = Biodistribution in uvea of C57BL/6 mouse bearing mouse B16-F0 cells at 0.74 to 0.92 MBq, iv after 24 hrs; type: ADME, organism-based, Uveal tract; conditions: in vivo; method in brief: as §3
Thyroid gland [36] = experiment: Biodistribution in thyroid of C57BL/6 mouse bearing mouse B16-F0 cells at 0.74 to 0.92 MBq, iv after 3 hrs; type: ADME, organism-based; conditions: in vivo; method in brief: as §3
[37] = Biodistribution in tumor of C57BL/6 mouse bearing mouse B16-F0 cells at 0.74 to 0.92 MBq, iv after 24 hrs; type: ADME, organism-based, Neoplasm; conditions: in vivo; method in brief: as §3
[38] = Biodistribution in gall bladder of C57BL/6 mouse bearing mouse B16-F0 cells at 0.74 to 0.92 MBq, iv after 6 hrs; type: ADME, organism-based; conditions: in vivo; method in brief: as §1
[39] = Biodistribution in tumor of C57BL/6 mouse bearing mouse B16-F0 cells at 0.74 to 0.92 MBq, iv after 1 hr; type: ADME, organism-based, Neoplasm; conditions: in vivo; method in brief: as §3
[40] = Biodistribution in tumor of C57BL/6 mouse bearing mouse B16-F0 cells at 0.74 to 0.92 MBq, iv after 6 hrs; type: ADME, organism-based, Neoplasm; conditions: in vivo; method in brief: as §3
Lung [41] = experiment: Biodistribution in lung of C57BL/6 mouse bearing mouse B16-F0 cells at 0.74 to 0.92 MBq, iv after 3 hrs; type: ADME, organism-based; conditions: in vivo; method in brief: as §1
Blood [42] = experiment: Biodistribution in blood of C57BL/6 mouse bearing mouse B16-F0 cells at 0.74 to 0.92 MBq, iv after 1 hr; type: ADME, organism-based; conditions: in vivo; method in brief: as §1

CCN(CC)CCNC(=O)c1nc2cc([125I])ccc2[nH]1.Cl.Cl
Drug uptake [1]: 105.55 % ID/g | Ratio [2]: 4.31 | Drug uptake (Muscle tissue): 0.55 % ID/g | Ratio [3]: 1.13 | Drug uptake [4]: 7.26 % ID/g | Drug uptake [5]: 24.4 % ID/g | Drug uptake [6]: 160.6 % ID/g | Drug uptake (Pancreas): 6.17 % ID/g | Drug uptake (Liver [7]): 7.15 % ID/g | Drug uptake (Thyroid gland [8]): 174.73 % ID/g | Drug uptake [9]: 16.1 % ID/g | Drug uptake (Kidney [10]): 4.57 % ID/g | Drug uptake (Kidney [11]): 6.9 % ID/g | Drug uptake (Spleen [12]): 11.51 % ID/g | Drug uptake (Thyroid gland [13]): 142.88 % ID/g | Ratio [14]: 2.26 | Drug uptake (Blood [15]): 1.33 % ID/g | Drug uptake (Thyroid gland [16]): 34.17 % ID/g | Drug uptake [17]: 10.09 % ID/g | Drug uptake [18]: 4.5 % ID/g | Drug uptake [19]: 24.46 % ID/g | Drug uptake [20]: 3.19 % ID/g | Drug uptake [21]: 95.86 % ID/g | Ratio [22]: 2.86 | logD [23]: 1.47 | Drug uptake (Liver [24]): 3.38 % ID/g | Ratio [25]: 2.93 | Activity [26]: 17.1% | Drug uptake [27]: 8.62 % ID/g | Drug uptake (Lung [28]): 5.16 % ID/g | Drug uptake [29]: 72.05 % ID/g | Drug uptake (Spleen [30]): 14.97 % ID/g | Drug uptake [31]: 12.87 % ID/g | Drug uptake [32]: 2.32 % ID/g | Drug uptake (Liver [33]): 13.08 % ID/g | Drug uptake [34]: 17.98 % ID/g | Drug uptake [35]: 10.44 % ID/g | Drug uptake (Thyroid gland [36]): 63.44 % ID/g | Drug uptake [37]: 7.1 % ID/g | Drug uptake [38]: 38.11 % ID/g | Drug uptake [39]: 14.8 % ID/g | Drug uptake [40]: 9.9 % ID/g | Drug uptake (Lung [41]): 3.74 % ID/g | Drug uptake (Blood [42]): 3.31 % ID/g
